ChEMBL document CHEMBL4725302, “Isosteres of ester derived glucose uptake inhibitors” (Bioorg Med Chem Lett, 2020)

How the values were obtained:
[1] = Inhibition of glucose uptake in human NCI-H1299 cells at 30 uM incubated for 10 mins followed by […][3H]2-deoxyglucose and glucose addition and measured after 30 mins by scintillation counting method relative to control; format: functional; details: NCI-H1299, 10 min
In short: (§1)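 H1299 cells held 2 h in serum-free medium, then 30 min in KRP buffer. Treated ±30 µM compound for 10 min, then 37 MBq/L [3H]2-deoxyglucose plus 1 mmol/L glucose in KRP for 30 min uptake. Washed twice with ice-cold PBS, lysed in NaOH, radioactivity by scintillation counting. Replicates triplicate to hexad, repeated at least once; mean ± standard deviation.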

NCI-H1299 [2] = test: Antiproliferative activity against human NCI-H1299 cells assessed as reduction in cell viability at 30 uM incubated for 48 hrs by MTT assay relative to control; format: functional
In short: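 H1299 cells seeded at 5,000 per well, exposed in hexads to compound at 30 µM or DMSO (<0.5% v/v) for 48 h. MTT then added for 4 h and absorbance read at 570 nm. Conditions run in triplicate, quadruplicate or hexad, experiment repeated at least once; mean ± standard deviation.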

[3] = Inhibition of glucose uptake in human NCI-H1299 cells incubated for 10 mins followed by […][3H]2-deoxyglucose and glucose addition and measured after 30 mins by scintillation counting method; format: functional, cell-based; in short: as §1
[4] = Stability in human serum assessed as reduction in A549 cell viability at 30 uM measured upto 72 hrs by resazurin assay; format: cell-free
In short: (§2)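 Compound at 30 µM preincubated at 37 °C in DMEM with 10% FBS and 1% Pen/Strep for 0, 1, 2, 4, 6, 9, 12, 24, 48 and 72 h. This medium then applied for 24 h to 5 x 10^3 A549 cells (grown overnight, washed twice with PBS). Resazurin added for 30 min, fluorescence Ex 560/Em 590, normalized to DMSO mock.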

NCI-H1299 [5] = test: Antiproliferative activity against human NCI-H1299 cells assessed as reduction in cell viability incubated for 48 hrs by MTT assay; format: functional, cell-based; details: NCI-H1299, 48 h
A549 = test: Antitumor activity in human A549 cells xenografted in NU/J mouse assessed as reduction in tumor volume at 10 mg/kg, ip administered for 10 weeks and measured for every 7 day relative to control; format: functional; design: scale not given: the % may be the effect or the level left
[6] = Stability in human serum assessed as compound remaining incubated for 1 hr; format: ADME, cell-free; details: read-out: Stabilty
[7] = Stability in human serum assessed as reduction in A549 cell viability at 30 uM measured upto 12 hrs by resazurin assay; format: cell-free; in short: as §2

| SMILES | inhibition at 30 µM [1] [%] | inhibition at 30 µM (NCI-H1299 [2]) [%] | other results |
| --- | --- | --- | --- |
| O=C(Nc1ccc(Cl)cc1NC(=O)c1cc(O)ccc1Cl)c1cc(O)ccc1Cl | 89.9 | 45.3 | – |
| O=C(Nc1ccc(Cl)cc1NC(=O)c1ccc(F)c(O)c1)c1ccc(F)c(O)c1 | 47.8 | 25.7 | – |
| Oc1cccc(CNc2cccc(F)c2NCc2cccc(O)c2)c1 | 54.8 | 5 | – |
| Oc1cc(CNc2ccc(Cl)cc2NCc2ccc(F)c(O)c2)ccc1F | 24.1 | 22.1 | – |
| Cc1ccc(O)cc1CNc1ccc(Cl)cc1NCc1cc(O)ccc1C | 82.9 | 46.3 | – |
| Oc1cccc(CCc2cccc(F)c2CCc2cccc(O)c2)c1 | 60.7 | -22.7 | – |
| O=C(Nc1ccc(Cl)cc1NC(=O)c1ccc(Cl)c(O)c1)c1ccc(Cl)c(O)c1 | 85.2 | 19 | – |
| COc1ccc(CNc2ccc(Cl)cc2NCc2ccc(OC)c(O)c2)cc1O | 42.2 | 22 | – |
| O=C(Oc1cccc(O)c1)c1cccc(F)c1C(=O)Oc1cccc(O)c1 | 78.2 | 15.3 | – |
| O=C(Nc1cccc(F)c1NC(=O)c1cccc(O)c1)c1cccc(O)c1 | 20 | 33.4 | – |
| Oc1cccc(SCc2cccc(F)c2CSc2cccc(O)c2)c1 | 98.1 | -2 | – |
| Oc1cc(Cl)cc(CNc2ccc(Cl)cc2NCc2cc(O)cc(Cl)c2)c1 | 81.7 | 47.6 | – |
| Cc1ccc(C(=O)Nc2ccc(Cl)cc2NC(=O)c2ccc(C)c(O)c2)cc1O | 84.8 | 55 | – |
| COc1ccc(C(=O)Nc2ccc(Cl)cc2NC(=O)c2ccc(OC)c(O)c2)cc1O | 39.5 | 26 | – |
| Oc1cccc(CNc2ccc(F)cc2NCc2cccc(O)c2)c1 | 39.2 | 37.7 | – |
| Oc1cccc(COc2cccc(F)c2OCc2cccc(O)c2)c1 | 92.6 | 10.6 | – |
| O=C(Nc1ccc(F)cc1NC(=O)c1cccc(O)c1)c1cccc(O)c1 | 89.7 | 5.7 | – |

| SMILES | inhibition at 30 µM [1] [%] | inhibition at 30 µM (NCI-H1299 [2]) [%] | other results |
| --- | --- | --- | --- |
| Oc1cccc(OCc2cccc(F)c2COc2cccc(O)c2)c1 | 89.5 | -1.4 | – |
| Cc1ccc(CNc2ccc(Cl)cc2NCc2ccc(C)c(O)c2)cc1O | 93.7 | 77.5 | IC50 [3]: 1.9 µM; Stabilty [4]: Stable; IC50 (NCI-H1299 [5]): 7 µM |
| O=C(Oc1cccc(F)c1OC(=O)c1cccc(O)c1)c1cccc(O)c1 | 92.8 | 56.9 | Activity (A549): 70%; remaining at 1 h [6]: 25%; Stabilty [7]: Unstable |
| Oc1cc(CNc2ccc(Cl)cc2NCc2ccc(Cl)c(O)c2)ccc1Cl | 52.4 | 70.9 | – |
| Cc1cc(O)cc(C(=O)Nc2ccc(Cl)cc2NC(=O)c2cc(C)cc(O)c2)c1 | 61.4 | 84.7 | – |
| Oc1cc(CNc2ccc(Cl)cc2NCc2ccc(Br)c(O)c2)ccc1Br | 69.1 | 74.1 | – |
| [O-][S+](Cc1cccc(F)c1C[S+]([O-])c1cccc(O)c1)c1cccc(O)c1 (configuration not stated) | 17.2 | 0.2 | – |
| Cc1ccc(O)cc1C(=O)Nc1ccc(Cl)cc1NC(=O)c1cc(O)ccc1C | 21 | 21 | – |
| O=C(Nc1ccc(Cl)cc1NC(=O)c1ccc(Br)c(O)c1)c1ccc(Br)c(O)c1 | 97.3 | 54.6 | – |
| O=S(=O)(Cc1cccc(F)c1CS(=O)(=O)c1cccc(O)c1)c1cccc(O)c1 | 61.4 | 11.8 | – |
| Oc1cccc(CNc2ccc(Cl)cc2NCc2cccc(O)c2)c1 | 52.2 | 56.6 | – |
| O=C(Nc1ccc(Cl)cc1NC(=O)c1cccc(O)c1)c1cccc(O)c1 | 83.7 | 5.9 | – |
| Cc1cc(O)cc(CNc2ccc(Cl)cc2NCc2cc(C)cc(O)c2)c1 | 75 | 60.4 | – |
| Oc1cccc(COc2ccc(Cl)cc2OCc2cccc(O)c2)c1 | 91.2 | 14.3 | – |
| Oc1ccc(Cl)c(CNc2ccc(Cl)cc2NCc2cc(O)ccc2Cl)c1 | 80.7 | 70.8 | – |
| O=C(Nc1ccc(Cl)cc1NC(=O)c1cc(O)cc(Cl)c1)c1cc(O)cc(Cl)c1 | 60.6 | 61.3 | – |
